Here are results for 8 compounds from ChEMBL document CHEMBL3352156, “Endoplasmic reticulum stress suppressive compounds from the edible mushroom Mycoleptodonoides aitchisonii” (J Nat Prod, 2014).

Calls of active or inactive are those of the source. The calls are words filed in the database; no cut-off is given here.

Assay [1] concerns N2a. Put plainly: Protection against tunicamycin-induced ER-stress-dependent mouse Neuro2a cell death assessed as cell viability after 24 hrs by MTT assay. The assay is classed as functional, cell-based. A digest of the protocol:
(§1)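 Neuro2a cells in D-MEM with 10% FBS, seeded at 2000 cells/well and grown 24 h. Pretreated 6 h with graded compound levels in serum-free D-MEM, then stressor added to final 0.5 μg/mL tunicamycin or 10 nM thapsigargin for 24 h. MTT 0.25 mg/mL for 2 h, stopped with SDS/DMF, A570. Viability as percent of untreated cells; TG mean ± SE, n = 10−12; Tukey–Kramer tests.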
For orientation: Tetrazolium dyes change colour on reduction, which living cells bring about.

Assay [2] deals with N2a. The assay is described as follows: Protection against thapsigargin-induced ER-stress-dependent mouse Neuro2a cell death assessed as cell viability at > 50 uM after 24 hrs by MTT assay. It is filed as functional, cell-based. A digest of the protocol: as §1

On to `C[C@@H](O)[C@H]1COC(=O)[C@@H]1C`, for which the outcome in the assay on N2a [1] was inactive. Also, in the assay on N2a [2], the result was Active.

Consider `CC1=C(C)C(C)(O)OC1=O` (stereo unspecified), for which the outcome in the assay with N2a [1] was inactive. For the same compound, the result in the assay on N2a [2] was Active.

For `CC1=C(CO)C(C)(O)OC1=O` (stereo unspecified), the result with N2a [1] was inactive. Moreover, the result in the assay with N2a [2] was Active.

With `CC(=O)[C@@H]1COC(=O)[C@@H]1C`, the outcome in the assay on N2a [1] and in the assay with N2a [2] was inactive.

For `CC(=O)[C@@H]1COC(=O)[C@H]1C`, in the assay with N2a [1], the result was inactive. Further, in the assay on N2a [2], the outcome was Active.

For `CC1=C(C(C)O)C(O)OC1=O` (stereo unspecified), in the assay on N2a [1], the result was inactive. Also, the outcome in the assay with N2a [2] was Active.

In the case of `OCC[C@H](O)[C@H](O)Cc1ccccc1`, the outcome with N2a [1] was inactive. In addition, the result in the assay on N2a [2] was Active.

Turning to `OCC[C@H](O)CCc1ccccc1`, the outcome in the assay on N2a [1] was inactive. Further, the outcome in the assay on N2a [2] was Active.
